CTSL1 counter – counter-screen for PFM18AAP inhibitors: inhibitors of F. hepatica cathepsin L1; recombinant F. hepatica cathepsin L1, Z-Leu-Arg-MCA fluorescence; hit rate 0.49% among 300,000; inhibition, % at 5.96 µM;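 active means inhibition above the mean of all tested compounds plus 3 SD, set per screening campaign, cut at about 17% in these data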
T cruzi repl – T. cruzi replication inhibition; T. cruzi beta-gal in NIH3T3, luminescence, 90 h; inhibition, % (no concentration beside the values); AID 1885; hit rate 1.4% among 300,000;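 active means mean inhibition across valid replicates above about 55%, limit read from the data; inconclusive means mean below that limit but half or more replicates reach it; inactive means mean below it, under half of replicates reach it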;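 further: signal also drops with host cell toxicity which is not excluded here; higher percent means less beta-gal luminescence so fewer parasites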
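Material: NIH/3T3 host cells with β-galactosidase reporter T. cruzi; Input: 5,000 host fibroblasts per well; Medium: DMEM, 2% fetal bovine serum; Compound: 50 nL DMSO compound solution per well; Schedule: 3 h host attachment, then at least 90 h co-culture; Detection: luminescent β-galactosidase signal after 60 min lysis.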
p-CIP stab down – compounds decreasing mouse p/CIP protein stability; Q05BA5; F442A p/CIP-EGFP cells, EGFP fluorescence, 16 h; decrease of EGFP signal, % at 10 µM; hit rate 0.01% among 290,000; AID 1984;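 active means EGFP signal decrease of at least 30% at 10 µM or well 3 SD below plate mean, unless failing retest; inactive means the rest, including hits failing retest or dose response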
Target sequence (Q05BA5 1-1403): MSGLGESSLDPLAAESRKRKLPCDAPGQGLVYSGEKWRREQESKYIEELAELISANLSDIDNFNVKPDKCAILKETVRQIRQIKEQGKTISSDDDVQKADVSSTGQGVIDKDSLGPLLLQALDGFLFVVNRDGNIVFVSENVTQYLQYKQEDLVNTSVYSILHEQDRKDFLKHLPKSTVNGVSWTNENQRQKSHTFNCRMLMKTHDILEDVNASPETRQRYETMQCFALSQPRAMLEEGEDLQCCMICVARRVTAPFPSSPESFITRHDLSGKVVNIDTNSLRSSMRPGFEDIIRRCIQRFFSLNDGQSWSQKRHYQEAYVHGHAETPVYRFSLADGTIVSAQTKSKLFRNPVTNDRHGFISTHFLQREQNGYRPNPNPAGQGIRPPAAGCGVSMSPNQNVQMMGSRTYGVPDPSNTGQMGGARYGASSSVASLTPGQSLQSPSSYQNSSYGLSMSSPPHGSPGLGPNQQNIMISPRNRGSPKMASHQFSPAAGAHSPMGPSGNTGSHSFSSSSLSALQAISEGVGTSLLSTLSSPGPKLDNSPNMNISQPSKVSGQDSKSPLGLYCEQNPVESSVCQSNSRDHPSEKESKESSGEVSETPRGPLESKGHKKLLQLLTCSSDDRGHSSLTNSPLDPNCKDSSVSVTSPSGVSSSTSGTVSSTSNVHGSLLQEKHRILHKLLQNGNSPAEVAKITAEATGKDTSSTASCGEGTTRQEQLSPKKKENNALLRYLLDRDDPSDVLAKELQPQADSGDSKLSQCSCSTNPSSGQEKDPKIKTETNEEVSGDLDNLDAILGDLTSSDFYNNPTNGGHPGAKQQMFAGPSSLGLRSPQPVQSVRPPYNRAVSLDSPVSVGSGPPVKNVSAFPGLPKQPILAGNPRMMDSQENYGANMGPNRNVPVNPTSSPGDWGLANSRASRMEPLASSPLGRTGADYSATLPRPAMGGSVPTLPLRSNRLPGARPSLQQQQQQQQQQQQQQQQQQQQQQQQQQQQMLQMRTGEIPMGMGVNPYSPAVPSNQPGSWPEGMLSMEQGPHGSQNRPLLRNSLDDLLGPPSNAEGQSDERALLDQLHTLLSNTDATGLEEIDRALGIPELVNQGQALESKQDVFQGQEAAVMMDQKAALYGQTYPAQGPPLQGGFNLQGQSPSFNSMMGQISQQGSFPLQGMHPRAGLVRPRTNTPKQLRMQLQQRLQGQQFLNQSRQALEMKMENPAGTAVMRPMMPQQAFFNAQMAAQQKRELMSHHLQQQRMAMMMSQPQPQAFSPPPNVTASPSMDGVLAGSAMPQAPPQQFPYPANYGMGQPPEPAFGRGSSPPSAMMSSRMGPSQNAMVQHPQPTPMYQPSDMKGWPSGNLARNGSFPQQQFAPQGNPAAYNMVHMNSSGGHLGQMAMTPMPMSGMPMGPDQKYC
JMJD2C inh – inhibitors of human GASC-1 (JMJD2C) demethylase; Q9H3R0; GST-JMJD2C(1-420) H3K9me3 demethylation, DELFIA europium; inhibition, % at 2.35 µM; hit rate 0.069% among 330,000; AID 2099;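 active means more than half of a compound's replicate wells show inhibition beyond 50%, single wells judged on their own value; inconclusive means some, but no more than half, of replicates pass 50% inhibition; inactive means no replicate passes 50% inhibition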;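 further: signal counts dimethyl H3K9 product captured on neutravidin plate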
Cardio protect – myocardial damage modulation in H9c2 cells; H9c2 cardiomyocytes, H2O2 injury protection, ATPLite, 2 h; protection from H2O2 cell death, % at 20 µM; hit rate 0.63% among 360,000;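 active means compounds giving at least 50% protection of heart cells from peroxide-induced death in the single-dose screen, raw or plate-pattern-corrected value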
PP5 primary – blocks human protein phosphatase 5 activity; purified PP5c, OMFP substrate fluorescence; hit rate 0.18% among 320,000; AID 1987; P53041; inhibition, % at 6.7 µM;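 active means inhibition above the campaign's mean inhibition across all tested compounds plus 3 SD, cut at about 9.5% in these data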
A number is an active result; n = inactive; u = inconclusive; x = no result given. Rows were chosen to be rich in hits. Some 2.4% of all compounds tested hit in one or more screens of this group.

SMILES	CTSL1 counter	T cruzi repl	p-CIP stab down	JMJD2C inh	Cardio protect	PP5 primary
Cc1c(/C=N/NC(=O)c2ccc(O)cc2)c2ccccn2c1C(=O)c1ccc(F)cc1	n	n	n	n	54.2	n
CCCCSc1nc2sc3c(c2c(=O)n1-c1ccccc1)CCN(C)C3	n	55	n	n	n	n
O=C(CCNS(=O)(=O)c1ccc(OC(F)(F)F)cc1)NC1CC1	x	x	x	n	n	x
O=C1NCCN1C(=O)c1cccc(Cl)c1	19.0	n	n	n	n	n
COc1ccccc1C(=O)NC(=O)COC(=O)Cc1ccccc1[N+](=O)[O-]	n	n	x	n	n	n
Cn1ccc2c(N3CCCCC3)cc3c(c21)C1CCC3O1 (stereo not drawn)	x	x	x	x	n	x
Cc1cnn(C(=O)c2ccccc2Br)c1	n	n	n	85.5	x	n
COc1cc(/C=N/NC(=O)c2c(-c3c(Cl)cccc3Cl)noc2C)ccc1OCC(N)=O	x	n	n	n	n	x
O=C(c1cc2nc(-c3ccc(F)cc3)cc(C(F)(F)F)n2n1)N1CCCCC1c1cccnc1 (stereo not drawn)	n	94.9	n	n	n	n
NC(=O)c1nsc(C(=O)N(c2ccccc2)C(C(=O)NC2CCCC2)c2ccc3ncccc3c2)c1N (stereo not drawn)	n	n	n	n	62.1	n
CN1C(=O)CC(C(=O)Nc2ccc(F)cc2)SC1=Nc1ccc2c(c1)OCO2 (stereo not drawn)	n	n	n	n	n	n
COc1ccc(-c2csc3nc(-c4cccnc4)nc(N4CCC(C(N)=O)CC4)c23)cc1OC	n	n	n	n	n	n
CC(C)COC(=O)N(C)C[C@@H]1OCc2cnnn2CCCC(=O)N([C@H](C)CO)C[C@@H]1C	x	x	x	x	n	x
CC(=O)n1cc([C@H]2C=C(C(=O)N3CCN(Cc4ccccc4)CC3)O[C@@H](OCc3ccc(CO)cc3)C2)c2ccccc21	n	68	n	n	n	n
CCOC(=O)Cn1c(=NC(=O)c2cc(-c3cccs3)nc3ccccc23)sc2cc(S(N)(=O)=O)ccc21	n	n	n	n	75.3	n
O=C(COC(=O)Cc1n[nH]c(=O)c2ccccc12)NNC(=O)c1ccc(Cl)cc1	x	x	x	n	66	n
CCN1CCN(CCCNC(=O)C(NC(=O)C2CCC(C)CC2)C(C)C)CC1 (stereo not drawn)	x	x	n	x	x	x
S=C(Nc1ccc(Nc2ccccc2)cc1)NC1CCCCCC1	n	54.8	n	n	n	n
Cc1ccn2c(NC3CCCC3)c(-c3ccncc3)nc2c1	n	n	n	n	n	n
O=C(O)c1ccc(NC(=O)C2C3CCC(C3)C2C(=O)O)cc1 (stereo not drawn)	n	n	n	n	n	n
Cc1sc2nc(CSC(C)C(=O)NC3(C#N)CCCCC3)[nH]c(=O)c2c1C (stereo not drawn)	x	x	x	x	n	x
Cc1cc(-c2ccccc2)nc(N/N=C/c2ccccc2F)n1	n	n	n	n	n	n
CCCCn1c(NCc2ccccc2O)nc2ccccc21	n	n	n	n	n	n
NC(=O)c1cccc(Nc2nc(C(N)COCc3ccccc3)cs2)n1 (stereo not drawn)	x	x	x	x	88.0	x
O=C(c1cnn2c(C(F)(F)F)cc(-c3ccccc3)nc12)N1CCCCC1c1cccnc1 (stereo not drawn)	n	58.6	n	n	n	n
SMILES	CTSL1 counter	T cruzi repl	p-CIP stab down	JMJD2C inh	Cardio protect	PP5 primary
O=C(c1ccccc1)c1ccc2nc(-c3ccc(NC(=O)c4ccccc4Br)cc3)[nH]c2c1	n	60	n	n	n	n
Cc1ccc(C)c(/C=C/C(=O)c2ccccc(=O)c2O)c1	n	58.4	n	n	n	n
Cc1cccc(NC(=S)N2CCn3cccc3C2c2cccnc2)c1 (stereo not drawn)	n	n	n	n	n	n
CC1(NC(=O)Nc2cccc(Br)c2)CCS(=O)(=O)C1 (stereo not drawn)	x	x	x	n	n	x
OC(COc1ccc2cc(Br)ccc2c1)Cn1ccnc1 (stereo not drawn)	n	57.8	n	n	n	n
Cc1ccc(CNC(=O)Nc2ccccc2)n1C	n	n	n	n	n	n
Cc1ccc(N/C=C2/Sc3ccccc3NC2=O)cc1	n	59	n	n	n	n
Cc1nn(Cc2ccccc2)c(C)c1CNC(=O)CN=C1NS(=O)(=O)c2ccccc21	x	x	x	x	n	x
COc1ccc(S(=O)(=O)Nc2ccc3c(c2)C(=O)N([C@H](C)CO)C[C@H](C)[C@H](CN(C)Cc2ccc(C(=O)O)cc2)O3)cc1	x	x	x	51	n	x
COc1ccc(CCNC(=O)CSc2ccc3ccccc3c2)cc1OC	n	n	n	n	n	n
COc1ccc(Nc2nc3ccccc3n3nnnc23)cc1	n	n	n	n	n	n
COC(=O)c1cccc(OCC(O)Cn2ccnc2)c1 (stereo not drawn)	n	n	n	n	n	n
CCCc1cc(N2CCN(C(=O)c3ccco3)CC2)n2c(nc3ccccc32)c1C#N	n	n	n	n	55	n
CCN(c1ccc(NC(=O)COC(=O)c2cc3ccccc3oc2=O)cc1)C(C)C	n	n	n	n	n	n
O=C(CCN1CCOCC1)c1ccc(Cl)cc1	n	75	n	n	n	n
CCc1nc(N2CCN(C(=S)NCCCOC)CC2)c2c3c(sc2n1)CCCC3	n	n	n	n	n	n
Cn1c(SCC(=O)CC(=O)Nc2ccccc2)nnc1-c1ccc(O)cc1	27	n	n	n	n	n
O=C1NC(Cc2ccccc2)C(=O)N1Cc1ccccc1 (stereo not drawn)	x	x	x	x	n	x
O=C(CCc1nc2ccccc2c(=O)[nH]1)N1CCCc2ccccc21	n	n	x	n	67	n
CN1CCN(c2ccccc2NC(=O)c2ccc(-c3cccc([N+](=O)[O-])c3)o2)CC1	n	n	n	n	77	n
O=C(Nc1cccc([N+](=O)[O-])c1)Nc1ccc2c(c1)CCC2	n	57	n	n	n	n
CC(=O)OCCNc1cc(SC(C)C)c2nonc2c1[N+](=O)[O-]	n	x	n	x	n	n
COc1ccc(N=Cc2cc(Cl)ccc2O)cc1Cl	n	n	n	n	72	n
O=[N+]([O-])c1ccc(/C=N/Nc2nc(N3CCCCC3)nc(N3CCCCC3)n2)o1	n	63	n	n	n	n
O=C(NCc1cccnc1)c1ccc2sc([C@@H]3O[C@H](CO)[C@H](O)[C@H](O)[C@H]3O)nc2c1	x	x	x	x	n	x
O=C(CN(C1CC1)S(=O)(=O)c1ccc(S(=O)(=O)NC2CCCCC2)cc1)Nc1ccccc1	x	x	n	x	n	x
CCOC(=O)CSc1nnc(-c2cc(OC)c(OC)c(OC)c2)o1	n	n	n	n	n	n
O=C(NCS(=O)(=O)c1ccccc1)c1ccccc1	29.8	n	n	n	n	n

Compound activity (PubChem)
